NPY Y1 blocker: NPY-Y1 receptor antagonists, primary screen, cell-based. Neuropeptide Y receptor type 1 (Homo sapiens), P25929. HEK293-CNG Y1 cells, membrane potential fluorescence; NPY at EC95, then isoproterenol. inhibition, % at 3.6 µM. 200,000 tested, 1% active. AID 1040, 2008;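 active = inhibition above the campaign mean inhibition of all tested compounds plus 3 SD, cut at about 20% in these data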
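Material: Y1- and CNG-channel-expressing HEK293 cells / Probe or stimulus: NPY 25 nM then isoproterenol 1 µM plus Ro 20-1724 25 µM / Doses: 3.6 µM single dose, DMSO 0.4% / Schedule: compound incubation 1 h at room temperature, readout 45 min post-stimulation / Signal: membrane potential fluorescence / Benchmarks: isoproterenol-only wells as full block versus NPY-plus-isoproterenol wells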
NPY-Y2 antag: NPY-Y2 receptor antagonists, primary screen, cell-based; Neuropeptide Y receptor type 2 (Homo sapiens), P49146; NPY-Y2 expressing cells, antagonist mode; inhibition, % at 2.7 µM; 140,000 tested, 0.99% active; AID 793, 2007; in the data active = inhibition above about 17%
NPY2 pot ag: NPY-Y2 potentiators or agonists, primary screen, cell-based; Neuropeptide Y receptor type 2 (Homo sapiens), P49146; cells expressing NPY-Y2, potentiator/agonist read-out; activation, % at 3.6 µM; 220,000 tested, 0.45% active; in the data active = activation above about 27%;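 also: cells stimulated with NPY near EC25 plus isoproterenol at EC100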
NPY-Y1 PAM-ag: NPY-Y1 receptor potentiators or agonists, primary screen, cell-based; activation, % at 3.6 µM; NPY-Y1 expressing cells, potentiator/agonist activation; AID 1304, 2008; 220,000 tested, 0.37% active; in the data active = activation above about 33%, passing the limit was not always enough;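 also: cells stimulated with NPY at EC10 then isoproterenol at EC100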
Hsp70 activator: Hsp70 transcriptional activators, primary screen, cell-based, HeLa, Hsp70 promoter luciferase, luminescence, 10 µM; HeLa Hsp70 promoter luciferase reporter; scaled: vehicle 0, proteasome-inhibitor control 100%; activation, % at 10 µM; 200,000 tested, 0.04% active;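 active = activation above the mean across all tested compounds plus 3 SD, cutoff set per campaign, cut at about 5.5% in these data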
Wee1 degr inh: Wee1 degradation inhibitors, primary screen, cell-based, HeLa, Wee1K328M-luciferase, luminescence | HeLa Luc-Wee1K328M stability; 100% = proteasome inhibitor MG132 effect | reporter increase, % at 5 µM | 220,000 tested, 1.2% active | AID 1321, 2008;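 active = activation above the mean of all tested compounds plus 3 SD, set per screening run, cut at about 8.8% in these data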;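 also: cells exposed to compound for 20 h before luminescence read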
Target sequence (P30291 whole entry K328M): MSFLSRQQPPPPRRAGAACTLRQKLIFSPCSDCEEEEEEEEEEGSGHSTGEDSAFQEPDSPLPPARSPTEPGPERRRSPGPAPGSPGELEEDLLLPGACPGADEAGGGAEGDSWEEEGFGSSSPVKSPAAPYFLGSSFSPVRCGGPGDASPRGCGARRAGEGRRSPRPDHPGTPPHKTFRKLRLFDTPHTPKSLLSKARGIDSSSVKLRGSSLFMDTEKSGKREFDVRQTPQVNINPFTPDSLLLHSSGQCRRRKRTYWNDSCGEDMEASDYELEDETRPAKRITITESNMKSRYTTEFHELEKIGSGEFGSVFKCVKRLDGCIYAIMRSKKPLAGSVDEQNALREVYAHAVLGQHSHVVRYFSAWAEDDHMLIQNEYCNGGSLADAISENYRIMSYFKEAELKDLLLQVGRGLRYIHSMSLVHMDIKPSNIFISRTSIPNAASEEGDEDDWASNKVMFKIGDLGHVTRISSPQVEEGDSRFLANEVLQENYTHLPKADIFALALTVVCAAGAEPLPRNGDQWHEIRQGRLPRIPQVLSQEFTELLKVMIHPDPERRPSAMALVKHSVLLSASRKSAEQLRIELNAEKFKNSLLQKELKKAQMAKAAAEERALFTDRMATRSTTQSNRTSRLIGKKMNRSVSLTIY
NPY1 antag ctr: NPY-Y1 receptor antagonists, selectivity check, counter-screen for NPY-Y2 antagonist project, cell-based; shares compounds with NPY-Y2 antag; cell-based NPY-Y1 antagonism counterscreen; inhibition, % at 3.6 µM; 710 tested, 19% active; in the data active = inhibition above about 20%;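 also: cells challenged with NPY then isoproterenol with cAMP sensed through a CNG channel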
NPY-Y2 ant conf: NPY-Y2 receptor antagonists, retest of hits, confirmation, HEK293-CNG cells, membrane potential fluorescence, triplicate | shares compounds with NPY-Y2 antag | HEK293 NPY-Y2 CNG channel | inhibition, % at 2.8 µM | 710 tested, 32% active | AID 1257, 2008;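 active = mean inhibition of triplicate wells above the hit cutoff set in the primary screen, cut at about 17% in these data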
Numbers stand for hits. Compounds with a hit are over-represented: about 3% of the library has one in this group of screens.

What do the screens show for `Cc1ccc2c(c1)oc(=O)n2CC(=O)c1ccccc1`?
NPY2 pot ag: inactive; NPY-Y1 PAM-ag: inactive; Wee1 degr inh: inactive

Results for CN(C)CCCn1c(SCC(=O)N2c3ccccc3Sc3ccccc32)nc2ccccc2c1=O ?
NPY Y1 blocker: inactive; NPY-Y2 antag: 39; NPY2 pot ag: inactive; NPY-Y1 PAM-ag: inactive; Hsp70 activator: inactive; Wee1 degr inh: inactive; NPY1 antag ctr: 43; NPY-Y2 ant conf: 77

What do the screens show for `Cc1cccc(COCC(CC(C)C)N2CCN(C(=O)c3ccc(C(C)(C)C)cc3)CCC2=O)c1` (stereo not given)?
NPY Y1 blocker: inactive; NPY-Y2 antag: 19; NPY2 pot ag: inactive; NPY-Y1 PAM-ag: inactive; Hsp70 activator: inactive; Wee1 degr inh: inactive; NPY1 antag ctr: inactive; NPY-Y2 ant conf: inactive

Results for Oc1ccc(/C=C/c2nc(-c3ccccc3O)n(-c3ccccc3)n2)cc1 ?
NPY Y1 blocker: inactive; NPY-Y2 antag: inactive; NPY2 pot ag: inactive; NPY-Y1 PAM-ag: inactive; Hsp70 activator: inactive; Wee1 degr inh: inactive

What do the screens show for `COc1ccc(N2C(=O)C(CC(=O)Nc3ccc(F)cc3)N(CCc3ccc(OC)c(OC)c3)C2=O)cc1` (stereo not given)?
NPY Y1 blocker: inactive; NPY2 pot ag: inactive; NPY-Y1 PAM-ag: inactive; Hsp70 activator: inactive; Wee1 degr inh: inactive

What do the screens show for `Nn1c(CSc2nc3ccccc3o2)nnc1CSc1nc2ccccc2o1`?
NPY Y1 blocker: inactive; NPY-Y2 antag: 17; NPY2 pot ag: inactive; NPY-Y1 PAM-ag: inactive; Hsp70 activator: inactive; Wee1 degr inh: inactive; NPY1 antag ctr: inactive; NPY-Y2 ant conf: inactive

Results for CC(=O)N(Cc1cccs1)Cc1cc2cc(C)c(C)cc2nc1Cl ?
NPY Y1 blocker: inactive; NPY2 pot ag: inactive; NPY-Y1 PAM-ag: inactive; Hsp70 activator: inactive; Wee1 degr inh: inactive

How did CC(=O)c1ccc(NC(=O)Nc2cccc(Cl)c2)cc1 do in these assays?
NPY Y1 blocker: inactive; NPY-Y2 antag: inactive; NPY2 pot ag: inactive; NPY-Y1 PAM-ag: inactive; Hsp70 activator: inactive; Wee1 degr inh: inactive

What do the screens show for `O=C(CSc1nc2ccccc2s1)NCCOc1ccc(Cl)cc1`?
NPY Y1 blocker: inactive; NPY-Y2 antag: 20; NPY2 pot ag: inactive; NPY-Y1 PAM-ag: inactive; Hsp70 activator: inactive; Wee1 degr inh: inactive; NPY1 antag ctr: inactive; NPY-Y2 ant conf: inactive

Results for COc1nc(-c2ccccc2)ccc1-c1noc(-c2ccco2)n1 ?
NPY Y1 blocker: inactive; NPY-Y2 antag: inactive; NPY2 pot ag: inactive; NPY-Y1 PAM-ag: inactive; Hsp70 activator: inactive; Wee1 degr inh: inactive

How did Cc1ccc2nc(Cl)c(CN(Cc3cccs3)C(=O)C3CC3)cc2c1 do in these assays?
NPY Y1 blocker: inactive; NPY-Y2 antag: 19; NPY2 pot ag: inactive; NPY-Y1 PAM-ag: inactive; Hsp70 activator: inactive; Wee1 degr inh: inactive; NPY1 antag ctr: inactive; NPY-Y2 ant conf: inactive

How did CCOc1ccc(CCNC(=O)c2cc(C)nn2-c2ccccc2)cc1 do in these assays?
NPY2 pot ag: inactive; NPY-Y1 PAM-ag: inactive; Wee1 degr inh: inactive

How did CC(C)(C)CC(=O)O/N=C(\N)c1ccncc1 do in these assays?
NPY Y1 blocker: inactive; NPY2 pot ag: inactive; NPY-Y1 PAM-ag: inactive; Hsp70 activator: inactive; Wee1 degr inh: inactive

Results for O=C(Cc1ccccc1)Nc1scc(-c2ccccc2)c1C(=O)N1CCOCC1 ?
NPY Y1 blocker: inactive; NPY-Y2 antag: inactive; NPY2 pot ag: inactive; NPY-Y1 PAM-ag: inactive; Hsp70 activator: inactive; Wee1 degr inh: inactive
